Data on 23 molecules can be found in ChEMBL document CHEMBL1139880, “Potent and selective agonists of human melanocortin receptor 5: cyclic analogues of alpha-melanocyte-stimulating hormone” (J Med Chem, 2007).

Test [1] deals with T1, Melanocyte-stimulating hormone receptor (Homo sapiens, UniProt Q01726). Briefly: Displacement of [125I]NDPalphaMSH from human cloned melanocortin receptor 1b expressed in CHO cells. It counts as cell-based.
For the next test, the target named is Melanocortin receptor 3 (Homo sapiens, UniProt P41968). In words: Displacement of [125I]NDPalphaMSH from human cloned MC3R expressed in CHO cells. It counts as cell-based. Background: Displacement assays read how much labelled ligand stays bound in the presence of the test substance.
Test [2] deals with T2, Melanocortin receptor 5 (Homo sapiens, UniProt P33032). Briefly: Displacement of [125I]NDPalphaMSH from human cloned MC5R expressed in CHO cells. It counts as cell-based.
In test [3] the target is T1, Melanocyte-stimulating hormone receptor. In words: Agonist activity at human melanocortin receptor 1b expressed in CHO cells assessed as cAMP accumulation. It counts as functional, cell-based. In short, it runs like this: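 Dissociated CHO cells were spun 5 min and resuspended in Earle's balanced salt solution with 10 mM HEPES pH 7.5, 5 mM MgCl2, 1 mM glutamine and 1 mg/mL BSA. They were incubated 40 min at room temperature with compound (0.003–5000 nM) plus 0.6 mM IBMX, then lysed with 0.1 M HCl. cAMP was measured by Flashplate cAMP assay.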

The next test addresses Melanocortin receptor 4 (Homo sapiens, UniProt P32245). In words: Displacement of [125I]NDPalphaMSH from human cloned MC4R expressed in CHO cells. It counts as cell-based.
Test [4] has as its target T2, Melanocortin receptor 5. Briefly: Agonist activity at human MC5R expressed in CHO cells assessed as cAMP accumulation. It counts as functional, cell-based. On the technique in general: Cyclic AMP is a second messenger, typically raised through Gs and lowered through Gi signalling.

As a reminder, the IC50 is the concentration that inhibits the measured activity by half. A lower IC50 goes with higher potency. By EC50 is commonly meant the concentration that produces a half-maximal response.

Structures are written as SMILES. Starred links: 1 amine or outer side, 2 acyl side, 3 side chain; linkers in the order of their positions; H or OH if unused. Positions of bridges follow the written chain, without caps; N, C: chain ends. Non-standard residues stand in square brackets, D forms with d. Residues, ends and D or L forms follow the SMILES beside them. ξ: configuration not given here. X2 = O=C([C@@H](Cc1ccc(Cc2ccccc2)cc1)N[*:1])[*:2]; Oic(3aξ,7aξ) = O=C(O)[C@@H]1CC2CCCCC2N1; Pip = O=C(O)[C@@H]1CCCCN1; Nle = CCCC[C@H](N)C(=O)O

T2 sequence (P33032 whole entry): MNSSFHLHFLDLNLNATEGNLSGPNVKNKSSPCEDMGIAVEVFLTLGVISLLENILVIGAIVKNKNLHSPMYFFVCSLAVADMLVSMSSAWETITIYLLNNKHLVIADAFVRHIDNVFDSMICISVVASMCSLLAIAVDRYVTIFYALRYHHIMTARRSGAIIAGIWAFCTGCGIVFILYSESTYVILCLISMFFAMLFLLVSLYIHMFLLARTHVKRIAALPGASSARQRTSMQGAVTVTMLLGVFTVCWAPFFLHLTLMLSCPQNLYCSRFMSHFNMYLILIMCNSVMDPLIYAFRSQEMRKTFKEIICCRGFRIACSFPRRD
T1 sequence (Q01726 whole entry): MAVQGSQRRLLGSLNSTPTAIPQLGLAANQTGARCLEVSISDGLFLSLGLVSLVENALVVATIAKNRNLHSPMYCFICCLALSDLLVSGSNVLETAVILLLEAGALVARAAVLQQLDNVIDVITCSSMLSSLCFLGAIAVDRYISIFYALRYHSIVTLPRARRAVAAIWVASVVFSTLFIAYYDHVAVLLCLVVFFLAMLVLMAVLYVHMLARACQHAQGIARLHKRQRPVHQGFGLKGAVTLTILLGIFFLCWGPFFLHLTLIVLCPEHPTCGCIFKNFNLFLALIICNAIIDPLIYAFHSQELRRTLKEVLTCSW
Melanocortin receptor 4, sequence (P32245 whole entry): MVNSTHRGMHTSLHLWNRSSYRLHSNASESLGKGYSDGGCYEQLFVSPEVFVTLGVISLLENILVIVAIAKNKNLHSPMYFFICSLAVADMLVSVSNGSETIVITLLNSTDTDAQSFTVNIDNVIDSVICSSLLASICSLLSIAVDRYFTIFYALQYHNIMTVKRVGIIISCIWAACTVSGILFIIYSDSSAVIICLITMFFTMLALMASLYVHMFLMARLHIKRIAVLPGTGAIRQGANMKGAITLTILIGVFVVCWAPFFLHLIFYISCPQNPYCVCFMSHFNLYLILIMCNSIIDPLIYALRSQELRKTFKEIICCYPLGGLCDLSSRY
Melanocortin receptor 3, sequence (P41968 whole entry): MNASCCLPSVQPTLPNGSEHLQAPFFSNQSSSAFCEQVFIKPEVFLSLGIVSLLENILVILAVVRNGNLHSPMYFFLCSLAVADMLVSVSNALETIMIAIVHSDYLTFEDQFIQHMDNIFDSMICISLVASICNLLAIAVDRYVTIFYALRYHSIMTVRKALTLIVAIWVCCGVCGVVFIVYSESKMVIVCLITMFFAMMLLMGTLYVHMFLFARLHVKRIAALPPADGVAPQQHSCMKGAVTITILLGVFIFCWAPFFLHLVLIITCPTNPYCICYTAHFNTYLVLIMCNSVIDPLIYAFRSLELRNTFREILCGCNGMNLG

Take `CCCC[C@H](NC(C)=O)C(=O)N[C@H]1CC(=O)NCCCC[C@@H](C(N)=O)NC(=O)[C@H](Cc2c[nH]c3ccccc23)NC(=O)[C@@H]2CCCN2C(=O)[C@@H](CCCCN)NC(=O)[C@H](Cc2cnc[nH]2)NC1=O`: the IC50 (in test [1]; at Melanocortin receptor 3; on Melanocortin receptor 5 [2]) was more than 10 µM each time.
On to `CCCC[C@H](NC(C)=O)C(=O)N[C@H]1CC(=O)NCCCC[C@@H](C(N)=O)NC(=O)[C@H](Cc2c[nH]c3ccccc23)NC(=O)[C@@H]2CCCN2C(=O)[C@H](Cc2ccccc2)NC(=O)[C@H](Cc2cnc[nH]2)NC1=O`, for which, in test [1], the IC50 was 0.98 µM (antagonist). In addition, the concentration giving a half-maximal response (EC50) in test [3] was more than 1 µM.
On to `CCCC[C@H](NC(C)=O)C(=O)N[C@H]1CC(=O)NCCCC[C@@H](C(N)=O)NC(=O)[C@H](Cc2c[nH]c3ccccc23)NC(=O)[C@@H]2CCCN2C(=O)[C@@H](C(c2ccccc2)c2ccccc2)NC(=O)[C@H](Cc2c[nH]cn2)NC1=O`, for which the 50% inhibitory concentration (IC50) in test [1] (cho) is 2.9 µM (antagonist); at Melanocortin receptor 3 (cho), more than 10 µM; at Melanocortin receptor 4 (cho) it was 0.074 µM (antagonist); at Melanocortin receptor 5 [2] (cho) it was 1.5 µM (antagonist).
In the case of `CCCC[C@H](NC(C)=O)C(=O)N[C@H]1CC(=O)NCCCC[C@@H](C(N)=O)NC(=O)[C@H](Cc2c[nH]c3ccccc23)NC(=O)[C@@H]2CCCN2C(=O)[C@@H](Cc2cnc[nH]2)NC(=O)[C@H](Cc2cnc[nH]2)NC1=O`, the IC50 in test [1] was more than 10 µM.
The same measure, in the same setting: the same measure for `CCCC[C@H](NC(C)=O)C(=O)N[C@H]1CC(=O)NCCCC[C@@H](C(N)=O)NC(=O)[C@H](Cc2c[nH]c3ccccc23)NC(=O)[C@@H]2CCCN2C(=O)[C@@H](CCCC)NC(=O)[C@H](Cc2cnc[nH]2)NC1=O`: more than 10 µM.
On to `CCCC[C@H](NC(C)=O)C(=O)N[C@H]1CC(=O)NCCCC[C@@H](C(N)=O)NC(=O)[C@H](Cc2c[nH]c3ccccc23)NC(=O)[C@@H]2CCCCN2C(=O)[C@@H](Cc2ccc(-c3ccccc3)cc2)NC(=O)[C@@H]2CCCN2C1=O`, for which the half-inhibitory concentration (IC50) is 0.065 µM (antagonist) in test [1], 0.27 µM (antagonist) at Melanocortin receptor 3, 0.16 µM (antagonist) at Melanocortin receptor 4 and 0.00015 µM (antagonist) on Melanocortin receptor 5 [2]. In addition, the figures for the EC50 (in test [3]; at Melanocortin receptor 5 [4]) were 0.028 µM (agonist) and 0.031 nM (agonist), respectively.
`CCCC[C@H](NC(C)=O)C(=O)N[C@H]1CC(=O)NCCCC[C@@H](C(N)=O)NC(=O)[C@H](Cc2c[nH]c3ccccc23)NC(=O)[C@@H]2CCCN2C(=O)[C@@H](Cc2ccc3ccccc3c2)NC(=O)[C@H](Cc2cnc[nH]2)NC1=O`: the IC50 in test [1] was 0.88 µM (antagonist). Also, the EC50 in test [3] was 0.089 µM (agonist).
The matching figures for `CCCC[C@H](NC(C)=O)C(=O)N[C@H]1CC(=O)NCCCC[C@@H](C(N)=O)NC(=O)[C@H](Cc2c[nH]c3ccccc23)NC(=O)[C@@H]2CCCN2C(=O)[C@@H](Cc2ccc(O)cc2)NC(=O)[C@H](Cc2cnc[nH]2)NC1=O`: more than 10 µM and more than 2.5 µM.
`CCCC[C@H](NC(C)=O)C(=O)N[C@H]1CC(=O)NCCCC[C@@H](C(N)=O)NC(=O)[C@H](Cc2c[nH]c3ccccc23)NC(=O)[C@@H]2CCCCN2C(=O)[C@@H](Cc2ccc(Cc3ccccc3)cc2)NC(=O)[C@@H]2CC3CCCCC3N2C1=O` (stereo not given in full) (Ac-[Nle]D[Oic(3aξ,7aξ)][X2][Pip]WK-NH2; lactam 2-7): the IC50 is more than 1 µM in test [1], more than 1 µM at Melanocortin receptor 3, 1.6 µM (antagonist) at Melanocortin receptor 4 and 0.024 µM (antagonist) at Melanocortin receptor 5 [2]. The EC50 on Melanocortin receptor 5 [4] was 31 nM (agonist).
In the case of `CCCC[C@H](NC(C)=O)C(=O)N[C@H]1CC(=O)NCCCC[C@@H](C(N)=O)NC(=O)[C@H](Cc2c[nH]c3ccccc23)NC(=O)[C@@H]2CCCN2C(=O)[C@@H](Cc2ccc(-c3ccccc3)cc2)NC(=O)[C@@H]2CC3CCCCC3N2C1=O` (stereo not given in full), the half-inhibitory concentration (IC50) in test [1] is 7.8 µM (antagonist); on Melanocortin receptor 3 it was 4.4 µM (antagonist); at Melanocortin receptor 4, 4.7 µM (antagonist); on Melanocortin receptor 5 [2], 0.01 µM (antagonist). For the same molecule, the EC50 in test [3] is more than 2.5 µM; at Melanocortin receptor 5 [4], 17 nM (agonist).
As to `CCCC[C@H](NC(C)=O)C(=O)N[C@H]1CC(=O)NCCCC[C@@H](C(N)=O)NC(=O)[C@H](Cc2c[nH]c3ccccc23)NC(=O)[C@@H]2CCCCN2C(=O)[C@@H](Cc2ccc(-c3ccccc3)cc2)NC(=O)[C@H](c2ccccc2)NC1=O`, the IC50 in test [1] is more than 1 µM; at Melanocortin receptor 3, more than 1 µM; at Melanocortin receptor 4, 0.99 µM (antagonist); at Melanocortin receptor 5 [2] it was 0.0021 µM (antagonist). Moreover, the EC50 on Melanocortin receptor 5 [4] is 0.29 nM (agonist).
For the molecule `CCCC[C@H](NC(C)=O)C(=O)N[C@H]1CC(=O)NCCCC[C@@H](C(N)=O)NC(=O)[C@H](Cc2c[nH]c3ccccc23)NC(=O)[C@@H]2CCCCN2C(=O)[C@@H](Cc2ccc(-c3ccccc3)cc2)NC(=O)[C@H](C(C)C)NC1=O`, the IC50 in test [1] was 4.9 µM (antagonist); at Melanocortin receptor 3, more than 10 µM; at Melanocortin receptor 4 it was 4.7 µM (antagonist); on Melanocortin receptor 5 [2], 0.0073 µM (antagonist). Moreover, the 50% effective concentration (EC50) in test [3] was 0.33 µM (agonist); at Melanocortin receptor 5 [4], 0.23 nM (agonist).
As for `CCCC[C@H](NC(C)=O)C(=O)N[C@H]1CC(=O)NCCCC[C@@H](C(N)=O)NC(=O)[C@H](Cc2c[nH]c3ccccc23)NC(=O)[C@@H]2CCCN2C(=O)[C@@H](Cc2cccs2)NC(=O)[C@H](Cc2cnc[nH]2)NC1=O`, the IC50 (in test [1]; at Melanocortin receptor 3; at Melanocortin receptor 5 [2]) was more than 5 µM throughout. The values for the EC50 (in test [3]; on Melanocortin receptor 5 [4]) were 0.54 µM (agonist) and more than 1500 nM, respectively.
`CCCC[C@H](NC(C)=O)C(=O)N[C@H]1CC(=O)NCCCC[C@@H](C(N)=O)NC(=O)[C@H](Cc2c[nH]c3ccccc23)NC(=O)[C@@H]2CCCN2C(=O)[C@H](Cc2ccc(OC)cc2)NC(=O)[C@H](Cc2cnc[nH]2)NC1=O` came in with an IC50 in test [1] of more than 2 µM.
`CCCC[C@H](NC(C)=O)C(=O)N[C@H]1CC(=O)NCCCC[C@@H](C(N)=O)NC(=O)[C@H](Cc2c[nH]c3ccccc23)NC(=O)[C@@H]2CCCCN2C(=O)[C@@H](Cc2ccc(-c3ccccc3)cc2)NC(=O)[C@@H]2Cc3ccccc3CN2C1=O`: the IC50 in test [1] was 0.71 µM (antagonist); at Melanocortin receptor 3 it was 3.9 µM (antagonist); on Melanocortin receptor 4 it was 0.72 µM (antagonist); on Melanocortin receptor 5 [2], 0.0027 µM (antagonist). In addition, the EC50 is 0.13 µM (agonist) in test [3] and 0.45 nM (agonist) on Melanocortin receptor 5 [4].
With `CCCC[C@H](NC(C)=O)C(=O)N[C@H]1CC(=O)NCCCC[C@@H](C(N)=O)NC(=O)[C@H](Cc2c[nH]c3ccccc23)NC(=O)[C@@H]2CCCN2C(=O)[C@@H](Cc2ccc(OC)cc2)NC(=O)[C@H](Cc2cnc[nH]2)NC1=O`, the half-maximal inhibitory concentration (IC50) in test [1] was 0.5 µM (antagonist). The half-maximal effective concentration (EC50) in test [3] was 0.05 µM (agonist).
As to `CCCC[C@H](NC(C)=O)C(=O)N[C@H]1CC(=O)NCCCC[C@@H](C(N)=O)NC(=O)[C@H](Cc2c[nH]c3ccccc23)NC(=O)[C@@H]2CCCN2C(=O)[C@@H](CCC(N)=O)NC(=O)[C@H](Cc2c[nH]cn2)NC1=O`, the IC50 (in test [1]; at Melanocortin receptor 3; on Melanocortin receptor 4; at Melanocortin receptor 5 [2]) was more than 10 µM in each case.
As to `CCCC[C@H](NC(C)=O)C(=O)N[C@H]1CC(=O)NCCCC[C@@H](C(N)=O)NC(=O)[C@H](Cc2c[nH]c3ccccc23)NC(=O)[C@@H]2CCCN2C(=O)[C@@H](CCC(=O)O)NC(=O)[C@H](Cc2c[nH]cn2)NC1=O`, the IC50 (in test [1]; on Melanocortin receptor 3; on Melanocortin receptor 4; at Melanocortin receptor 5 [2]) was more than 10 µM throughout.
Regarding `CCCC[C@H](NC(C)=O)C(=O)N[C@H]1CC(=O)NCCCC[C@@H](C(N)=O)NC(=O)[C@H](Cc2c[nH]c3ccccc23)NC(=O)[C@@H]2CCCN2C(=O)[C@@H](Cc2ccccc2)NC(=O)[C@H](Cc2cnc[nH]2)NC1=O`, the IC50 in test [1] is recorded as 2.5 µM (antagonist). Also, the EC50 in test [3] is 1.3 µM (agonist).
Consider `CCCC[C@H](NC(C)=O)C(=O)N[C@H]1CC(=O)NCCCC[C@@H](C(N)=O)NC(=O)[C@H](Cc2c[nH]c3ccccc23)NC(=O)[C@@H]2CCCCN2C(=O)[C@@H](Cc2ccc(-c3ccccc3)cc2)NC(=O)[C@@H]2CC3CCCCC3N2C1=O` (stereo not given in full), for which the IC50 was more than 5 µM in test [1], more than 5 µM at Melanocortin receptor 3, more than 5 µM on Melanocortin receptor 4 and 0.00095 µM (antagonist) at Melanocortin receptor 5 [2]. For the same molecule, the EC50 on Melanocortin receptor 5 [4] is given as 0.99 nM (agonist).
`CCCC[C@H](NC(C)=O)C(=O)N[C@H]1CC(=O)NCCCC[C@@H](C(N)=O)NC(=O)[C@H](Cc2c[nH]c3ccccc23)NC(=O)[C@@H]2CCCN2C(=O)[C@H]2Cc3ccccc3CN2C(=O)[C@H](Cc2cnc[nH]2)NC1=O`: the half-inhibitory concentration (IC50) (in test [1] (cho); on Melanocortin receptor 3 (cho); at Melanocortin receptor 5 [2] (cho)) was more than 10 µM in each case.
In the case of `CCCC[C@H](NC(C)=O)C(=O)N[C@H]1CC(=O)NCCCC[C@@H](C(N)=O)NC(=O)[C@H](Cc2c[nH]c3ccccc23)NC(=O)[C@@H]2CCCN2C(=O)[C@@H](Cc2ccc([N+](=O)[O-])cc2)NC(=O)[C@H](Cc2cnc[nH]2)NC1=O`, the IC50 in test [1] was more than 2 µM; at Melanocortin receptor 3, more than 2 µM; on Melanocortin receptor 5 [2], 0.78 µM (antagonist). Also, the concentration giving a half-maximal response (EC50) is more than 0.5 µM in test [3] and 770 nM (agonist) on Melanocortin receptor 5 [4].
Regarding `CCCC[C@H](NC(C)=O)C(=O)N[C@H]1CC(=O)NCCCC[C@@H](C(N)=O)NC(=O)[C@H](Cc2c[nH]c3ccccc23)NC(=O)[C@@H]2CCCN2C(=O)[C@@H](CC2CCCCC2)NC(=O)[C@H](Cc2c[nH]cn2)NC1=O`, the 50% inhibitory concentration (IC50) (in test [1]; on Melanocortin receptor 3; at Melanocortin receptor 4; on Melanocortin receptor 5 [2]) was more than 10 µM in each case. Moreover, in test [3], the EC50 was more than 2.5 µM.
